# Measurements from ChEMBL document CHEMBL1127520, “N-omega-fluoroalkyl analogs of (1R)-2 beta-carbomethoxy-3 beta-(4-iodophenyl)-tropane (beta-CIT): radiotracers for positron emission tomography and single photon emission computed tomography imaging of dopamine transporters” (J Med Chem, 1994).
# Legend:
# [1] = molecular target: Sodium-dependent dopamine transporter (Rattus norvegicus, UniProt P23977); assay: Binding affinity for dopamine transporters in rat brain tissue.; type: tissue-based
# How it was run: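 Crude membrane fraction from rat corpus striatum homogenate. Nonspecific binding defined with 30 μM methylphenidate. Each agent tested at six concentrations in duplicate. Concentration-inhibition curves computer-fit for IC50 ± SEM, converted to Ki = IC50/(1 + [L/Kd]).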
# [2] = system: Rattus norvegicus; assay: The compound was evaluated for its behavioral activity i.e., locomotor arousal in rat for a dose of 1 mg/kg in time interval of 1 hour; type: functional
# How it was run: (§1)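 Adult male Sprague-Dawley rats (150-200 g), 3-7 per group, given agent ip in saline containing DMSO; vehicle controls received saline/DMSO. Locomotion counted in an electronic activity monitor, reported as mean ± SEM counts/hour for 0-1, 1-2 and 2-3 h. Comparison by ANOVA, then post-hoc t tests against vehicle.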
# [3] = system: Rattus norvegicus; assay: The compound was evaluated for its behavioral activity i.e., locomotor arousal in rat for a dose of 1 mg/kg in time interval of 2 hours; type: functional; how it was run: as §1
# [4] = system: Rattus norvegicus; assay: The compound was evaluated for its behavioral activity i.e., locomotor arousal in rat for a dose of 1 mg/kg in time interval of 3 hours; type: functional; how it was run: as §1
# [5] = system: Rattus norvegicus; assay: The compound was evaluated for its behavioral activity i.e., locomotor arousal in rat for a dose of 0.3 mg/kg in time interval of 3 hours; type: functional; how it was run: as §1
# [6] = system: Rattus norvegicus; assay: The compound was evaluated for its behavioral activity i.e., locomotor arousal in rat for a dose of 3 mg/kg in time interval of 3 hours; type: functional; how it was run: as §1
# [7] = system: Rattus norvegicus; assay: The compound was evaluated for its behavioral activity i.e., locomotor arousal in rat for a dose of 1 mg/kg in time interval of 3 hours, expressed as mean =/- SEM activity; type: functional; how it was run: as §1
# [8] = system: Rattus norvegicus; assay: The compound was evaluated for its behavioral activity i.e., locomotor arousal in rat for a dose of 3 mg/kg in time interval of 1 hour; type: functional; how it was run: as §1
# [9] = system: Rattus norvegicus; assay: The compound was evaluated for its behavioral activity i.e., locomotor arousal in rat for a dose of 0.3 mg/kg in time interval of 2 hours; type: functional; how it was run: as §1
# [10] = system: Rattus norvegicus; assay: The compound was evaluated for its behavioral activity i.e., locomotor arousal in rat for a dose of 0.3 mg/kg in time interval of 1 hour; type: functional; how it was run: as §1
# [11] = system: Rattus norvegicus; assay: The compound was evaluated for its behavioral activity i.e., locomotor arousal in rat for a dose of 3 mg/kg in time interval of 2 hours; type: functional; how it was run: as §1
# Sequence of Sodium-dependent dopamine transporter (P23977 whole entry): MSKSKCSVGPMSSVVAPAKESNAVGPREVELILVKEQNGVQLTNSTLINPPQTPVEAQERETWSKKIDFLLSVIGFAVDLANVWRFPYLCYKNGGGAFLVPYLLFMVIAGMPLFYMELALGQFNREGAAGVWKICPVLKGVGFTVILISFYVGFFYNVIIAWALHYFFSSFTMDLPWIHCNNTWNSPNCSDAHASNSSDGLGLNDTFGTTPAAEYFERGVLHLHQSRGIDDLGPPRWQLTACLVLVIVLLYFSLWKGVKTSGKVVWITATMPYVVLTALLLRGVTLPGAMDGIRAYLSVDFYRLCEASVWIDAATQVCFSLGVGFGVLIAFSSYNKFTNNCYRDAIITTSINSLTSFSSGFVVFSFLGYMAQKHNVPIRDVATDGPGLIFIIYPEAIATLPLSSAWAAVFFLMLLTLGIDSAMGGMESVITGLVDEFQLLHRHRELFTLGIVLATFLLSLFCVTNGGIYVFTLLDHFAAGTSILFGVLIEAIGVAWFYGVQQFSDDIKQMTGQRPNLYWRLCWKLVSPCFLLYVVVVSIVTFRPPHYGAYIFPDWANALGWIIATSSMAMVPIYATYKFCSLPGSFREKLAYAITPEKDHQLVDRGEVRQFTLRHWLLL
Molecule,Ki [1] [nM],Count/h [2],Count/h [3],Count/h [8],Count/h [11],further results
CC(C)OC(=O)[C@@H]1C2CC[C@H](C[C@@H]1c1ccc(I)cc1)N2CCCF,1.2,,,,,
CC(C)OC(=O)[C@@H]1C2CC[C@H](C[C@@H]1c1ccc(I)cc1)N2CCF,4.4,,,,,
COC(=O)[C@H]1C(c2ccc(I)cc2)C[C@H]2CCC1N2C (stereo partly drawn),1.4,<6820,<9990,,,Count/h [4]: <9710
"(2S,5R)-8-(3-Fluoro-propyl)-3-(4-trimethylstannanyl-phenyl)-8-aza-bicyclo[3.2.1]octane-2-carboxylic acid methyl ester",> 10000,,,,,
COC(=O)[C@H]1C(c2ccc(I)cc2)C[C@H]2CCC1N2CCF (stereo partly drawn),4,<4180,<4200,<6898,<7796,Count/h [5]: <3459; Count/h [6]: <7562; Count/h [7]: <4400; Count/h [9]: <2945; Count/h [10]: <2030
"COC(=O)[C@@H]1C2CC[C@@H](C[C@@H]1OC(=O)c1ccccc1)N2C (single isomer, unassigned) [COCAINE]",,<14940,<1960,<15710,<712,
COC(=O)[C@H]1C(c2ccc(I)cc2)C[C@H]2CCC1N2CCCF (stereo partly drawn),3.5,<1943,<1071,<3791,<2109,Count/h [5]: 210; Count/h [6]: <1410; Count/h [4]: <325; Count/h [9]: 403; Count/h [10]: 759
"(2S,5R)-8-(3-Fluoro-propyl)-3-(4-trimethylstannanyl-phenyl)-8-aza-bicyclo[3.2.1]octane-2-carboxylic acid isopropyl ester",> 10000,,,,,
"(2S,5R)-8-(2-Fluoro-ethyl)-3-(4-trimethylstannanyl-phenyl)-8-aza-bicyclo[3.2.1]octane-2-carboxylic acid methyl ester",> 10000,,,,,
